Values belong to the molecule of their own block, whether it stands above or below them. The source made the active and inactive calls. The rule behind the calls is not given here. Starred links: 1 amine or outer side, 2 acyl side, 3 side chain; linkers in the order of their positions; H or OH if unused. Positions of bridges follow the written chain, without caps; N, C: chain ends. Residues, ends and D or L forms follow the SMILES beside them. TBMB = c1c(C[*:1])cc(C[*:3])cc1C[*:2]
Assays:
[1] = target: Urokinase-type plasminogen activator (Homo sapiens, UniProt P00749); experiment: Binding affinity to urokinase-type plasminogen activator
Plasma kallikrein [2] = target: T1, Plasma kallikrein (Homo sapiens, UniProt P03952); experiment: Inhibition of kallikrein-mediated intrinsic coagulation pathway in human plasma assessed as reduction in factor 12a generation at 160 nM by colorimetric assay; assay type: cell-free
Summary of the method: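 Human plasma was triggered with kaolin to start the intrinsic pathway. Factor XIIa activity was then read with a colorimetric substrate.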

[3] = Chemical stability of compound assessed as drug cleavage in presence of plasma kallikrein after 24 hrs at 37 degC by mass spectrometric analysis; assay type: physicochemical; settings: read-out: Activity
Summary of the method: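 The peptide was incubated with human plasma kallikrein. Cleavage was detected by mass spectrometry as an 18 Da mass gain, and the cleaved fraction was estimated.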

[4] = Chemical stability assessed as compound cleavage in presence of Aeromonas proteolytica by mass spectrometric analysis; assay type: physicochemical
Summary of the method: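 The kallikrein-cleaved peptide was incubated with leucyl aminopeptidase from Aeromonas proteolytica. The products were analysed by mass spectrometry to locate the cleavage site.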

Plasma kallikrein [5] = target: T1, Plasma kallikrein; experiment: Inhibition of human plasma kallikrein using Z-Phe-Arg-AMC substrate after 30 mins by spectrophotometric assay
[6] = target: Plasma kallikrein (Mus musculus) (UniProt P26262); experiment: Inhibition of mouse plasma kallikrein at 10 uM using Z-Phe-Arg-AMC substrate after 30 mins by spectrophotometric assay; assay type: cell-free
[7] = target: Coagulation factor XI (Homo sapiens) (UniProt P03951); experiment: Inhibition of human factor 11a at 10 uM using Z-Phe-Arg-AMC substrate after 30 mins by spectrophotometric assay
[8] = target: Prothrombin (Homo sapiens) (UniProt P00734); experiment: Inhibition of human thrombin at 10 uM using Boc-Phe-Ser-Arg-AMC substrate after 30 mins by spectrophotometric assay
[9] = Binding affinity to chymotrypsin
[10] = target: T2, Prostate-specific antigen (Homo sapiens, UniProt P07288); experiment: Binding affinity to prostate specific antigen
T2 sequence (P07288 whole entry): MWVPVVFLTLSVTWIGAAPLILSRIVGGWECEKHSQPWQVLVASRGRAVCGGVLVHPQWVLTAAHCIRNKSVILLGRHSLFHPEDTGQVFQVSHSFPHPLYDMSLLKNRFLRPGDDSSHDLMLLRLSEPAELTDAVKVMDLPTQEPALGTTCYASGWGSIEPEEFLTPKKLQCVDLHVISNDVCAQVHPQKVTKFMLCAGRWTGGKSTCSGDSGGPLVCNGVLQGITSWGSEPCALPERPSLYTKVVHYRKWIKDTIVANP

[11] = target: Coagulation factor VII/tissue factor (Homo sapiens, UniProt P08709); experiment: Binding affinity to tissue factor/factor 7a; assay type: protein-complex assay
Kallikrein-2 = target: T3, Kallikrein-2 (Homo sapiens, UniProt P20151); experiment: Binding affinity to human kallikrein 2
T3 sequence (P20151 whole entry): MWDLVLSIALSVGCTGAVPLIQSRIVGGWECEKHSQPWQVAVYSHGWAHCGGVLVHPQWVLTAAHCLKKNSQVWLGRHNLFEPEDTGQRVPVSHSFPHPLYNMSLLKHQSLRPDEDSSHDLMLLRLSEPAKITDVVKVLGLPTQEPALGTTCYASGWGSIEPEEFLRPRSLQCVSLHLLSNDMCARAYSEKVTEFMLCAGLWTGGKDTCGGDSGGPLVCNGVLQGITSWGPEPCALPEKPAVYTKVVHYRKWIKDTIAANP

T1 sequence (P03952 20-390 limits assumed): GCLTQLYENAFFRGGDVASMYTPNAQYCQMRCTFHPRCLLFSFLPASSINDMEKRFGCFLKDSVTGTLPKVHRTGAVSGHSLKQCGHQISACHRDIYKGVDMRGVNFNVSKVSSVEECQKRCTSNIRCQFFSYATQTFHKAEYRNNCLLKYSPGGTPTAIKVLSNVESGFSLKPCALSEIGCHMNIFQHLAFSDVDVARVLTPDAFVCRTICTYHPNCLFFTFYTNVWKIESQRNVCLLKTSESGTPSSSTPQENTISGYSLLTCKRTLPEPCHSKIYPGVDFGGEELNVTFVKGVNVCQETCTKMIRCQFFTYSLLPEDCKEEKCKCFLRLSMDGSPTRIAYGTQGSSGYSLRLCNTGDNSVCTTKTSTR
T1 sequence (P03952 391-638 limits assumed): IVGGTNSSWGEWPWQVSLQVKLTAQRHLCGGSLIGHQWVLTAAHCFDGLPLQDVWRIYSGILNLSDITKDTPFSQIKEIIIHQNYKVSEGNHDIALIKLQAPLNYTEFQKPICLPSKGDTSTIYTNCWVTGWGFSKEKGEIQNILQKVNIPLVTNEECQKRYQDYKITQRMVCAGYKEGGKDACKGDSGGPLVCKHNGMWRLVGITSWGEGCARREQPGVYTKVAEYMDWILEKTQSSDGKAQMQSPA
Coagulation factor XI (Homo sapiens), sequence (P03951 19-387 limits assumed): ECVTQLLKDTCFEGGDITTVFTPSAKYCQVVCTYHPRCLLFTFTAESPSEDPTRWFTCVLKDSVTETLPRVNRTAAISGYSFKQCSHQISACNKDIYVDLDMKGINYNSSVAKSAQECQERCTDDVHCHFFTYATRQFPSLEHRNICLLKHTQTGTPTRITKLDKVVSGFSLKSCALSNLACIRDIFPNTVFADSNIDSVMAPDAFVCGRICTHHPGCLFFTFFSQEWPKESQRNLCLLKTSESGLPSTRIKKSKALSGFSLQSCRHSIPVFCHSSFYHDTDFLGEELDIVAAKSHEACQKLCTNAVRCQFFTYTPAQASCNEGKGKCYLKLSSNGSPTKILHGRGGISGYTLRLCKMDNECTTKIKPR
Coagulation factor XI (Homo sapiens), sequence (P03951 388-625 limits assumed): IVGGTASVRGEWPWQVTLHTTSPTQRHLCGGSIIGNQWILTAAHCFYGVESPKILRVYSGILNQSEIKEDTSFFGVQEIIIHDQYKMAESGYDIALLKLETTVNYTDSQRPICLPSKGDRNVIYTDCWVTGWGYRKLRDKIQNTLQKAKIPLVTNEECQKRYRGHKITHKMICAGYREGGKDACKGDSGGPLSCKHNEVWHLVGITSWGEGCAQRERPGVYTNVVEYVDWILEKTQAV
Plasma kallikrein (Mus musculus), sequence (P26262 20-390 limits assumed): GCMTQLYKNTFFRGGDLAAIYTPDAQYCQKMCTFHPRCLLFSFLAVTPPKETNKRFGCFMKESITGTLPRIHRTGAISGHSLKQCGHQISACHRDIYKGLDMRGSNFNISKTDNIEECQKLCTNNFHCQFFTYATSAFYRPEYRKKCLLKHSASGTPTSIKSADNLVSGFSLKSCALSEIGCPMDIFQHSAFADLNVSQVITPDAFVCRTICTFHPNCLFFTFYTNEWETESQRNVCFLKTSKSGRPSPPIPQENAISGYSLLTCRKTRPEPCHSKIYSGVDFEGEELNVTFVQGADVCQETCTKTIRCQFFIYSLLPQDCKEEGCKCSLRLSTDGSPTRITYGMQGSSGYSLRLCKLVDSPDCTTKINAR
Plasma kallikrein (Mus musculus), sequence (P26262 391-638 limits assumed): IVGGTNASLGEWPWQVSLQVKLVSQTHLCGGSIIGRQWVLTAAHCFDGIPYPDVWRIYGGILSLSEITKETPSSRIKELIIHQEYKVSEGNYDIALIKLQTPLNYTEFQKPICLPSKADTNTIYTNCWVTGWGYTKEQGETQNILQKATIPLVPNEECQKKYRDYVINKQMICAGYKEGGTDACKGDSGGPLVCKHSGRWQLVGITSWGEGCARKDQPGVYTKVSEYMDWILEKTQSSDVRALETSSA
Coagulation factor VII/tissue factor, sequence (P08709 61-212 limits assumed): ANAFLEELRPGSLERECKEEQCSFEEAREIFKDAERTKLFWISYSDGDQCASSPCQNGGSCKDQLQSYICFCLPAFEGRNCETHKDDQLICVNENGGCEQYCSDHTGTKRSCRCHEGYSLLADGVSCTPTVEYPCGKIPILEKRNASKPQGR
Coagulation factor VII/tissue factor, sequence (P08709 213-466 limits assumed): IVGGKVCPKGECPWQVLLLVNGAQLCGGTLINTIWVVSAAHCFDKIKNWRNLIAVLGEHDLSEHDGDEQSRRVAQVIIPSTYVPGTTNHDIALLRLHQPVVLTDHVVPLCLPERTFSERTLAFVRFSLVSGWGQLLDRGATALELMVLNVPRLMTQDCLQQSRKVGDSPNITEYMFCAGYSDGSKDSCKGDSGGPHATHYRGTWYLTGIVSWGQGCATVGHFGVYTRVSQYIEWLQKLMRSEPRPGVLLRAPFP
Coagulation factor VII/tissue factor, sequence (P13726 33-295 partner limits assumed): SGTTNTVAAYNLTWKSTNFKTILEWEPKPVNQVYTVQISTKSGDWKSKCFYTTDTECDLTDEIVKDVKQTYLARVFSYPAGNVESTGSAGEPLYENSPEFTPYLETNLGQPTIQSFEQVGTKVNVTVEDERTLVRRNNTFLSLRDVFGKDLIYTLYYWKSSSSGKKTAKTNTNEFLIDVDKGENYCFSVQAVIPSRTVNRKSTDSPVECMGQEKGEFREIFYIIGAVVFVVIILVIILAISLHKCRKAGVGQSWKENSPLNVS

Ki [1]: 6700 nM
Molecule: CSCC[C@H](NC(=O)[C@H](CCCNC(=N)N)NC(=O)[C@H](Cc1cnc[nH]1)NC(=O)[C@H](CC(N)=O)NC(=O)[C@H](CCC(=O)O)NC(=O)[C@H](CC(C)C)NC(=O)CNC(=O)[C@H](CCCNC(=N)N)NC(=O)[C@H](Cc1c[nH]c2ccccc12)NC(=O)[C@H](CO)NC(=O)[C@@H](N)CS)C(=O)N[C@@H](CS)C(=O)O

Ki [1]: 400 nM
Molecule: CC(C)C[C@H](NC(=O)[C@H](Cc1ccc(O)cc1)NC(=O)[C@H](CCCNC(=N)N)NC(=O)[C@H](CO)NC(=O)[C@H](Cc1ccc(O)cc1)NC(=O)[C@H](C)NC(=O)[C@@H]1CCCN1C(=O)[C@@H](N)CS)C(=O)N[C@@H](CC(=O)O)C(=O)N[C@@H](CS)C(=O)O

inhibition (Plasma kallikrein [2]): Active | metabolised at 24 h [3]: 90% | Stability [4]: Unstable
Molecule: CC(C)C[C@@H]1NC(=O)[C@H](C)NC(=O)[C@H](CCC(=O)O)NC(=O)[C@H](CC(=O)O)NC(=O)[C@H](C)NC(=O)[C@@H]2CCCN2C(=O)[C@@H]2CSCc3cc(cc(c3)CSC[C@@H](C(=O)NCC(N)=O)NC1=O)CSC[C@H](NC(=O)[C@H](C)N)C(=O)N[C@@H](CO)C(=O)N[C@@H](CC(=O)O)C(=O)N[C@@H](CCCNC(=N)N)C(=O)N[C@@H](Cc1ccccc1)C(=O)N[C@@H](CCCNC(=N)N)C(=O)N[C@@H](CC(N)=O)C(=O)N2 (H-ACSDRFRNCPADEALCG-NH2; linker 2-9-16 via TBMB)

The next lines start with the molecule.

Molecule: CC[C@H](C)[C@H](NC(=O)[C@H](CCC(=O)O)NC(=O)[C@@H](NC(=O)[C@@H]1CCCN1C(=O)[C@H](CS)NC(=O)[C@H](Cc1ccc(O)cc1)NC(=O)[C@H](CCCNC(=N)N)NC(=O)[C@H](CCCNC(=N)N)NC(=O)[C@H](CCC(=O)O)NC(=O)[C@@H](NC(=O)[C@H](CO)NC(=O)[C@H](CS)NC(=O)[C@H](C)N)[C@@H](C)O)[C@@H](C)CC)C(=O)N[C@@H](Cc1ccccc1)C(=O)N1CCC[C@H]1C(=O)N[C@@H](CS)C(=O)NCC(N)=O (H-ACSTERRYCPIEIFPCG-NH2)
IC50 (Plasma kallikrein [5]): 7180 nM | inhibition [6]: inactive | inhibition [7]: inactive | inhibition [8]: inactive

Molecule: N=C(N)NCCC[C@H](NC(=O)[C@H](CS)NC(=O)[C@H](CCCNC(=N)N)NC(=O)[C@H](Cc1c[nH]c2ccccc12)NC(=O)[C@H](CO)NC(=O)[C@H](Cc1ccccc1)NC(=O)[C@H](CS)NC(=O)[C@@H](N)CS)C(=O)N[C@@H](CS)C(=O)O (H-CCFSWRCRC-OH)
Ki [9]: 1000 nM

Molecule: CC[C@H](C)[C@H](NC(=O)[C@H](CS)NC(=O)[C@H](Cc1ccc(O)cc1)NC(=O)[C@H](C)NC(=O)[C@@H](NC(=O)[C@@H](N)CS)C(C)C)C(=O)N[C@@H](CCC(=O)O)C(=O)N[C@@H](Cc1cnc[nH]1)C(=O)N[C@@H](Cc1cnc[nH]1)C(=O)N[C@@H](CS)C(=O)N[C@@H](Cc1c[nH]c2ccccc12)C(=O)N[C@H](C(=O)N[C@@H](CS)C(=O)O)[C@@H](C)O (H-CVAYCIEHHCWTC-OH)
Kd [10]: 2900 nM

Molecule: CC(C)C[C@H](NC(=O)[C@@H](NC(=O)[C@H](CCC(=O)O)NC(=O)[C@H](Cc1c[nH]c2ccccc12)NC(=O)[C@H](CCC(=O)O)NC(=O)[C@@H](N)CCC(=O)O)C(C)C)C(=O)N[C@@H](CS)C(=O)N[C@@H](Cc1c[nH]c2ccccc12)C(=O)N[C@H](C(=O)N[C@@H](Cc1c[nH]c2ccccc12)C(=O)N[C@@H](CCC(=O)O)C(=O)N[C@H](C(=O)N[C@@H](CS)C(=O)N[C@@H](CCC(=O)O)C(=O)N[C@@H](CCCN=C(N)N)C(=O)O)[C@@H](C)O)[C@@H](C)O (H-EEWEVLCWTWETCER-OH)
IC50 [11]: 1.5 nM

Molecule: H-SRFKVWWAAF-OH
IC50 (Kallikrein-2): 3400 nM
